HIV Rev-RRE inh – HIV Rev-RRE protein-RNA interaction inhibition; P05866; Rev peptide-RRE RNA binding, FRET; inhibition, % at 8 µM; 0.79% of 97,000 active; AID 704;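 active means inhibition above the screen-wide mean plus 3 SD, cut at about 35% in these data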;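 further: 0% = median DMSO wells and 100% = median Neomycin B control wells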
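Assay system: labelled RRE RNA duplex and labelled Rev peptide / Medium: HEPES pH 7.5 salt buffer with EDTA / Reagent: labelled Rev peptide / Schedule: 5 + 15 min at 25 °C / Signal: FRET, excitation 480 nm, emission 540 nm donor and 671 nm acceptor / Benchmarks: DMSO and neomycin B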
CYP2C19 act – cytochrome P450 2C19 (human) activation; P33261; recombinant CYP2C19, luciferin-H EGE luminescence; active compounds read high; 0 = fully inhibited enzyme, 1 = untreated enzyme; activation factor at 5 µM; 96,000 tested, under 10 active; AID 1025;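 active means activation factor of at least 2 at 5 µM in the primary screen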;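 further: 0 = wells with 2.5 mM tranylcypromine and 1 = vehicle-only wells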
Target sequence (P33261 whole entry, looked up): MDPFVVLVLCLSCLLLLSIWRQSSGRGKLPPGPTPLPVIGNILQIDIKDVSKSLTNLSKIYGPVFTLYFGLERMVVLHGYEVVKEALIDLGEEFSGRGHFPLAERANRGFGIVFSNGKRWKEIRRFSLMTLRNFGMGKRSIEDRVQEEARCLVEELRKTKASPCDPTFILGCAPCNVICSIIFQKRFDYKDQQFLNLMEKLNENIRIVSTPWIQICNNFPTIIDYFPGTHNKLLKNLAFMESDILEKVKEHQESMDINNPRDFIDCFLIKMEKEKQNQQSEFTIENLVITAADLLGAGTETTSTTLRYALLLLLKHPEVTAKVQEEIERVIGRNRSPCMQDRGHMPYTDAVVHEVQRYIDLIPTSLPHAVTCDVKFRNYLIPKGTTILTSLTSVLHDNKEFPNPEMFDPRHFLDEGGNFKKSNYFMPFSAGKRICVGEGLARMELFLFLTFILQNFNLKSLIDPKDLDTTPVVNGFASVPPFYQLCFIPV
Cav32 inh – inhibitors of human Cav3.2 T-type calcium channel. Cav3.2-expressing cells, Fluo-4 calcium fluorescence FDSS; active compounds read low. B-score at 10 µM. 4% of 100,000 active. AID 449739;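 active means single-dose well whose peak fluorescence ratio is a statistical outlier from its plate by either plate-standardised score or position-corrected B-score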
CYP2C19 inh – human CYP2C19 inhibition | P33261 | CYP2C19 Supersomes, luciferin-H EGE luminescence, 30 min | inhibition, % at 5 µM | 21% of 96,000 active;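 active means CYP2C19 inhibition above a set limit at 5 µM in the primary screen, cut at about 50% in these data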;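 further: plate controls were negative control wells for no effect and 2.5 mM tranylcypromine positive control for full effect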
CYP2C9 inhib – human CYP2C9 inhibition | P11712 | CYP2C9 Supersomes, luciferin-H conversion, luminescence | inhibition, % at 5 µM | 20% of 96,000 active | AID 777;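 active means blocking of liver enzyme CYP2C9 beyond about 50% at 5 µM, limit read from the data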
CYP2C9 activ – increases human cytochrome P450 2C9 activity; P11712; recombinant CYP2C9, luciferin-H conversion, luminescence; active compounds read high; factor 1 = untreated enzyme, 0 = blocked; activation factor at 5 µM; 1.4% of 96,000 active;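 active means activation factor of 2 or more for CYP2C9 at a 5 µM dose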;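 further: 0 = sulfaphenazole-blocked wells and 1 = vehicle-only wells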
Numbers without * were called inactive; nt = no result given; [ ] = remark or other dose. An excerpt weighted towards active compounds, which were near 27% of everything screened.

SMILES	HIV Rev-RRE inh	CYP2C19 act	Cav32 inh	CYP2C19 inh	CYP2C9 inhib	CYP2C9 activ
COc1ccc2c(=O)c(C(=O)NCCc3ccc(OC)c(OC)c3)c[nH]c2c1	8.1	0.6	1.33	44.3	53.5*	0.5
CSCCC1NC(=O)N(CC(=O)Nc2cccc3ccccc23)C1=O (configuration not stated)	5.0	0.9	0.367	9.5	-31.5	1.3
COC(=O)c1onc(-c2c(C)cc(C)cc2C)c1C(=O)OC	6.2	0.8	0.73	19.4	6.2	0.9
Cn1nnnc1SCC(=O)N1CCN(c2cccc(Cl)c2)CC1	4.5	0.3	nt	71.7*	-11.1	1.1
Cc1ccc(-c2cn3c(=O)cc(C)[nH]c3n2)cc1	7.2	0.8	0.892	19.8	15.3	0.8
COc1ccc(C(c2c(O)cc(C)oc2=O)c2c(O)cc(C)oc2=O)cc1	0.8	0.9	0.892	7.0	34.8	0.7
CCCOC(=O)c1ccc(Oc2c(-c3ccc(OC)cc3O)n[nH]c2C)cc1	20.0	0.5	-1.34	46.3	83.4*	0.2
CCOC(=O)C1CCCN(C(=O)c2cc3ncc(Br)cn3n2)C1 (configuration not stated)	6.6	1	0.555	1.9	-3.0	1
Cc1cc(C)nc(N2CCCC(C(=O)Nc3cc(F)ccc3C)C2)n1 (configuration not stated)	1.9	0.4	nt	64.7*	-25.8	1.3
CCOC(=O)Cn1c(=O)n(Cc2ccco2)c(=O)c2ccc(C(=O)NC3CCCC3)cc21	8.7	0.6	-0.147	38.7	48.5	0.5
CCS(=O)(=O)n1nc(-c2ccc(Cl)cc2)nc1SCc1ccccc1	15.6	nt	-1.95	nt	nt	nt
C/C(=C\[C@@H](NP(=O)(c1ccccc1)c1ccccc1)c1ccccc1)CO[Si](c1ccccc1)(c1ccccc1)C(C)(C)C	nt	nt	-1.33	nt	nt	nt
Cc1ccc(CNC(=O)c2cccc(-n3cnnn3)c2)cc1	6.5	1	-0.198	3.9	-6.1	1.1
CCOc1ccccc1-c1nc(-c2cccc(Br)c2)no1	12.6	1	0.467	0.9	-73.8	1.7
COc1ccccc1N1CCN(C(=O)C(C)N(c2ccccc2)S(C)(=O)=O)CC1 (configuration not stated)	2.1	1	0.843	-0.5	7.9	0.9
c1ccc(CNc2ccc(CNc3ncn[nH]3)cc2)cc1	3.3	nt	0.119	nt	nt	nt
COc1ccc(N(CC(=O)Nc2ccc(S(=O)(=O)N3CCCCC3)cc2)S(C)(=O)=O)cc1OC	7.9	0.8	-1.84	18.1	53.2*	0.5
COCCOC(=O)C1=C(C)NC2=C(C(=O)CCC2)C1c1ccc(N(C)C)cc1 (configuration not stated)	-4.6	0.8	0.97	20.7	30.0	0.7
O=C(c1csc2c1CCCC2)N1CCN(c2cccc(C(F)(F)F)c2)CC1	11.9	0.3	-1.17	65.2*	-60.6	1.6
CCCc1nc(SCc2ccc(Cl)cc2Cl)n[nH]1	9.0	0.2	-1.96	84.0*	27.0	0.7
Cn1c(=O)c2cc(S(=O)(=O)Nc3ccc4c(c3)OCO4)ccc2n(C)c1=O	5.1	0.2	-1.18	84.4*	85.0*	0.2
CCOC(=O)N1CCN(S(=O)(=O)c2ccc(OC)c(Cl)c2)CC1	10.2	0	-0.233	98.4*	-46.3	1.5
CCOCCc1nnc(NC(=O)C(CC)c2ccccc2)s1 (configuration not stated)	6.5	0.4	-0.958	56.0*	86.7*	0.1
CCOC(=O)c1ccccc1NC(=O)c1ccccc1N(C)S(C)(=O)=O	-1.4	0.2	nt	76.2*	43.0	0.6
CCOC(=O)c1cnc(Nc2nc3ccccc3o2)nc1C	-3.6	0.1	0.0919	88.1*	58.1*	0.4
SMILES	HIV Rev-RRE inh	CYP2C19 act	Cav32 inh	CYP2C19 inh	CYP2C9 inhib	CYP2C9 activ
CSc1nc(-c2ccccc2)nc2[nH]ccc(=O)c12	7.7	nt	nt	nt	nt	nt
Cc1cc(C)cc(N(CC(=O)N2CCOCC2)S(=O)(=O)c2ccccc2)c1	-0.5	nt	-0.157	nt	nt	nt
COc1ccccc1CNS(=O)(=O)c1cc(C)ccc1OC	8.8	0.1	-0.358	90.0*	-61.1	1.6
CCOC(=O)c1cnn(-c2ccccc2)c1-n1cccc1C(=O)C(=O)Nc1ccccc1C(F)(F)F	10.0	0.5	-2.45	53.9*	65.4*	0.3
CC(C)CC(CO)N1CCN(C(=O)c2ccc(Cl)cc2)CCC1=O (configuration not stated)	nt	nt	-0.13	nt	nt	nt
COc1ccc(C2NC(=O)C(C)S2)cc1 (configuration not stated)	5.4	0.6	0.242	44.8	5.0	0.9
COC(=O)c1ccc(CN(c2ccccn2)S(=O)(=O)c2ccccc2)cc1	7.4	0.3	-0.0739	70.4*	30.4	0.7
CC(/C=N/NC(=O)c1cc(-c2ccncc2)nc2ccccc12)=C\c1ccco1	7.0	0	nt	95.6*	99.9*	0
